In data set [1] the target is T1, Amyloid-beta precursor protein (Homo sapiens, UniProt P05067). Put plainly: Displacement of [3H]PiB from human amyloid beta (1-40) at 100 nM after 180 mins by liquid scintillation counter. (In general: In a radioligand displacement assay an active substance lowers the binding of a labelled ligand.)
For data set [2], the target named is T1, Amyloid-beta precursor protein. Put plainly: Displacement of [3H]PiB from human amyloid beta (1-42) at 100 nM after 180 mins by liquid scintillation counter.
Data set [3] in a line: Octanol-phosphate buffered saline partition coefficient, log P of the compound at pH 7.4. In kind it is physicochemical.
Data set [4] deals with Brain. Put plainly: Drug uptake in Balb-C mouse brain at 4-6 MBq after 30 mins by gamma counting. The note with it: in vivo, 0.5 h. In kind it is ADME, tissue-based. The procedure, abridged: (§1)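 Normal male Balb-C mice were given an iv [11C]-labeled compound. Brain uptake was measured as %ID/g at 5 and 30 min post-injection (n=5). Clearance is expressed as the 5 min/30 min %ID/g ratio.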

Data set [5] has as its system Brain. Put plainly: Ratio of drug uptake in Balb-C mouse brain after 5 mins to drug uptake in Balb-C mouse brain after 30 mins. In kind it is ADME, tissue-based. The note with it: in vivo. The procedure, abridged:
as §1

Data set [6] concerns Mus musculus. Put plainly: Binding affinity to amyloid beta in telencephalon region in iv dosed APP/PS1 transgenic C57BL6/J mouse alzheimer's disease model after 5 to 30 mins by autoradiography analysis relative to control. Type of data set: functional, organism-based. The procedure, abridged: (§2)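 APP/PS1 (ARTE10) homozygous female mice, 22 months old, with age- and gender-matched C57BL6/J female controls (two each). A single tail-vein bolus of [11C]5 mixed with [3H]1a (7.2 MBq) was given. Readouts were telencephalon/cerebellum ratios from three sources: μPET/CT coregistered to an MRI template (summed 20-30 min), dual-label digital autoradiography of 12 μm sections, and regional biodistribution, all at 30 min p.i.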

In data set [7] the test system is Mus musculus. Put plainly: Binding affinity to amyloid beta in telencephalon region in APP/PS1 transgenic C57BL6/J mouse alzheimer's disease model at 50.2 MBq, iv after 5 to 30 mins by micro PET examination relative to control. In kind it is functional, organism-based. Particulars: 50.2 M, tested as the 11C-labelled form. In short, it runs like this: as §2
The test system of data set [8] is Mus musculus. Briefly: Binding affinity to amyloid beta in cerebellum region in APP/PS1 transgenic C57BL6/J mouse alzheimer's disease model at 50.2 MBq, iv after 5 to 30 mins by micro PET examination relative to control. Type of data set: functional, organism-based. Particulars: 50.2 M, tested as the 11C-labelled form. In short, it runs like this: as §2
For data set [9], the system named is Mus musculus. Put plainly: Binding affinity to amyloid beta in cerebellum region in APP/PS1 transgenic C57BL6/J mouse alzheimer's disease model at 50.2 MBq, iv after 5 to 30 mins by MRI examination relative to control. Particulars: 50.2 M, tested as the 11C-labelled form. In kind it is functional, organism-based. The procedure, abridged:
as §2

In data set [10] the test system is Mus musculus. Briefly: Binding affinity to amyloid beta in telencephalon region in APP/PS1 transgenic C57BL6/J mouse alzheimer's disease model at 50.2 MBq, iv after 5 to 30 mins by MRI examination relative to control. In kind it is functional, organism-based. Particulars: 50.2 M, tested as the 11C-labelled form. The procedure, abridged: as §2
Data set [11] concerns Mus musculus. Briefly: Binding affinity to amyloid beta in cerebellum region in APP/PS1 transgenic C57BL6/J mouse alzheimer's disease model at 50.2 MBq, iv after 5 to 30 mins by autoradiography analysis relative to control. In kind it is functional, organism-based. Particulars: 50.2 M, tested as the 11C-labelled form. In short, it runs like this: as §2
Data set [12] concerns Mus musculus. Put plainly: Binding affinity to amyloid beta in telencephalon region in APP/PS1 transgenic C57BL6/J mouse alzheimer's disease model at 50.2 MBq, iv after 5 to 30 mins by autoradiography analysis relative to control. Type of data set: functional, organism-based. The note with it: 50.2 M, tested as the 11C-labelled form. In short, it runs like this: as §2
In data set [13] the test system is Mus musculus. Briefly: Binding affinity to amyloid beta in iv dosed telencephalon region in APP/PS1 transgenic C57BL6/J mouse alzheimer's disease model after 5 to 30 mins by micro PET examination relative to control. In kind it is functional, organism-based. The procedure, abridged:
as §2

The subject of data set [14] is Brain. Put plainly: Drug uptake in Balb-C mouse brain at 4-6 MBq by gamma counting. The note with it: in vivo.
Data set [15] relates to Brain. Briefly: Drug uptake in Balb-C mouse brain at 4-6 MBq after 5 mins by gamma counting. Type of data set: ADME, tissue-based. Particulars: in vivo. The procedure, abridged:
as §1

A short description of data set [16]: Drug uptake in Balb-C mouse blood assessed as compound remaining after 10 mins at 4-6 MBq by gamma counting. Type of data set: ADME, tissue-based. Particulars: read-out: Drug uptake. In short, it runs like this:
(§3)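 Normal Balb-C mice received an iv [11C]-labeled tracer. HPLC analysis of blood and brain homogenates was done at 10 and 30 min post-injection to give percent intact tracer (n=3).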

A short description of data set [17]: Drug uptake in Balb-C mouse blood assessed as compound remaining at 4-6 MBq after 30 mins by gamma counting. Particulars: read-out: Drug uptake. In kind it is ADME, tissue-based. The procedure, abridged:
as §3

Data set [18] can be described thus: Drug uptake in Balb-C mouse brain assessed as compound remaining at 4-6 MBq after 10 mins by gamma counting. Particulars: read-out: Drug uptake. Type of data set: ADME, tissue-based. The procedure, abridged:
as §3

Data set [19] in a line: Drug uptake in Balb-C mouse brain assessed as compound remaining at 4-6 MBq after 30 mins by gamma counting. In kind it is ADME, tissue-based. Particulars: read-out: Drug uptake. The procedure, abridged:
as §3

[20] abbreviates: tested as the 11C-labelled form.

The source made the active and inactive calls. The rule behind the calls is not given here.

T1 sequence (P05067 whole entry): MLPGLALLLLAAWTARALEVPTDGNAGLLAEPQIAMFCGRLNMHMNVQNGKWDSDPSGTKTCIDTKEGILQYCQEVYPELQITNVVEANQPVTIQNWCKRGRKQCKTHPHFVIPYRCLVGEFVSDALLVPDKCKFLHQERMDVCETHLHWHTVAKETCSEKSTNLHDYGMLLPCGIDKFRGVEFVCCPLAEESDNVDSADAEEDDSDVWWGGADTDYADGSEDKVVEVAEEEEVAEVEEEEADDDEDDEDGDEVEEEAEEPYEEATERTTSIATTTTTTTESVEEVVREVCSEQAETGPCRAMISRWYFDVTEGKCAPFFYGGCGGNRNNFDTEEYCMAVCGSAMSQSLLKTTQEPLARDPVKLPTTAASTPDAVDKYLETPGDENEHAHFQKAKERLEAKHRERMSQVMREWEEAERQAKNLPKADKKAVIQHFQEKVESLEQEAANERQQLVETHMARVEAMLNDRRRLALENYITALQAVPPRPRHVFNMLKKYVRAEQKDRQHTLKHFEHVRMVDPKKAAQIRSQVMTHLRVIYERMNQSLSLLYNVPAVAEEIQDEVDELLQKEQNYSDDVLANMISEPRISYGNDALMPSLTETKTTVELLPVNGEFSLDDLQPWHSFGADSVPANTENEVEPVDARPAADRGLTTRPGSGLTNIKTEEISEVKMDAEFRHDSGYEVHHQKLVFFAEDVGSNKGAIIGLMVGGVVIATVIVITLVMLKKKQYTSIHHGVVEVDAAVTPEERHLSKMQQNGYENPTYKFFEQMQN

`Nc1ccc(-c2cn3c(n2)sc2cc(O)ccc23)cc1`: the inhibition in [1] and in [2] was 48% throughout.
On to `CNc1ccc(-c2cn3c(n2)sc2cc(OC)ccc23)cc1`, for which the Ki – broadly, the dissociation constant of the complex between target and ligand, obtained from inhibition or displacement – amounted to 3.5 nM in [1] and 5.8 nM in [2]. Further, the inhibition – broadly, the share of the control response that was lost under treatment – in [1] is 95%; in [2], 97%. Further, the logD – broadly, lipophilicity at a set pH, counting ionised and neutral species – in data set [3] was 1.7. In [4], the Drug uptake came to 0.7 % ID/g. Further, the Ratio in [5] is reported as 9.1. Besides, the result in [6] (setting [20]), in [7], in data set [10], in data set [12] and in data set [13] (setting [20]) was Active. For the same compound, the outcome in [8], in [9] and in data set [11] was inactive.
`COc1ccc2c(c1)sc1nc(-c3ccc(N(C)C)cc3)cn12`: the inhibition in data set [1] is 89%; in [2], 91%. The logD in [3] amounted to 1.9. Also, the results for the Drug uptake in data set [4] and in data set [14] were 0.7 % ID/g and 1.9 % ID/g, respectively.
In the case of `CNc1ccc(-c2cn3c(n2)sc2cc(O)ccc23)cc1`, the inhibition amounted to 46% in data set [1] and 73% in [2]. The compound also showed a logD in data set [3] of 1.2. Also, the figures for the Drug uptake in data set [4] and in data set [14] were 0.7 % ID/g and 1.9 % ID/g, respectively.
On to `COc1ccc2c(c1)sc1nc(-c3ccc(NC(C)=O)cc3)cn12`, for which the figures for the inhibition in [1] and in data set [2] were 44% and 64%, respectively.
Take `COc1ccc2c(c1)sc1nc(-c3ccc(N)cc3)cn12`: the values for the inhibition in data set [1] and in data set [2] were 57% and 74%, respectively.
As for `CCN(CC)c1ccc(-c2cn3c(n2)sc2cc(O)ccc23)cc1`, the inhibition came out at 79% in data set [1] and 91% in data set [2].
Consider `COc1ccc2c(c1)sc1nc(-c3ccc(N[11CH3])cc3)cn12`, for which the Drug uptake result in data set [15] is given as “Active”. Besides, the results for the remaining at 10 min in data set [16] and in data set [18] were 15% and 95%, respectively. For the same compound, the remaining at 0.5 h worked out at 7% in data set [17] and 91% in data set [19].
Consider `COc1ccc2c(c1)sc1nc(-c3ccc(N4CCCC4)cc3)cn12`, for which the inhibition was 91% in [1] and 82% in [2]. Further, the logD in data set [3] was 1.9. Besides, the Drug uptake in data set [4] was 0.7 % ID/g; in data set [14], 1.9 % ID/g.
For `Oc1ccc2c(c1)sc1nc(-c3ccc(N4CCCC4)cc3)cn12`, the inhibition in data set [1] and in [2] was 91% in each case.
Consider `CNc1ccc(-c2nc3ccc(O)cc3s2)cc1`, for which the inhibition in [1] was 88%; in data set [2], 83%. Moreover, the outcome in data set [6] (tested as the 3H-labelled form) and in [13] (tested as the 3H-labelled form) was Active.
Turning to `CCN(CC)c1ccc(-c2cn3c(n2)sc2cc(OC)ccc23)cc1`, the inhibition came out at 79% in data set [1] and 91% in data set [2]. This compound had a logD in data set [3] of 2.2. Moreover, the Drug uptake turned out to be 0.7 % ID/g in data set [4] and 1.9 % ID/g in [14].
`CN(C)c1ccc(-c2cn3c(n2)sc2cc(O)ccc23)cc1`: the inhibition was determined as 85% in data set [1] and 86% in [2].
